DENV2 CPE rescue = inhibitors of DENV2 cytopathic effect; DENV2-infected cells, cytopathic effect rescue, plate reader; CPE inhibition, % at 9.99 µM; hit rate 1.7% among 350,000; in the data active = CPE inhibition above about 20%, passing the limit was not always enough; tested in BHK-21 cells;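 also: 0% = median of neutral control wells and 100% = median of positive control wells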
E-sel inducer = E-selectin induction on HUVECs; P16581; HUVEC E-selectin immunofluorescence imaging; normalized: neutral wells 0, TNF-alpha wells 100; activation, % at 7.58 µM; hit rate 0.37% among 260,000; AID 686992;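 active = mean E-selectin-positive cell signal at least 10% of the positive control, reached in at least 60% of replicates, without over 20% cell loss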
Target sequence (P16581 whole entry, looked up): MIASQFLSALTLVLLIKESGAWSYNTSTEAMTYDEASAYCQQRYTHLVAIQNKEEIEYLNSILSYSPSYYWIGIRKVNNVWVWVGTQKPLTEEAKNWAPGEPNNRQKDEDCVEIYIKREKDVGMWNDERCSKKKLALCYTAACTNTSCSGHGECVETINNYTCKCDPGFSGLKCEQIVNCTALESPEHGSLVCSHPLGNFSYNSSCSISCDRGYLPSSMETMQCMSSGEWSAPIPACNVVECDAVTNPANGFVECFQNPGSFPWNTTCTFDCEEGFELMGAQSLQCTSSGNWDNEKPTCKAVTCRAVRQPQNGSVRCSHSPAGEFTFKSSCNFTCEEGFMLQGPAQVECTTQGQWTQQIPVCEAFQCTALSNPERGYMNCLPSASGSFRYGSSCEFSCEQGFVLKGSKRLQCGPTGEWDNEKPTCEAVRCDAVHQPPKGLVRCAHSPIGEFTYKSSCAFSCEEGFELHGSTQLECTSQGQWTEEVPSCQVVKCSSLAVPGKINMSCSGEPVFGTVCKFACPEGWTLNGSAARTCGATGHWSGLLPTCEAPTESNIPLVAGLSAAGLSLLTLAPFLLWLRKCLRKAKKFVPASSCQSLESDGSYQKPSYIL
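assay system = HUVEC, human umbilical vein endothelial cells | input = 3,000 HUVEC seeded per well | medium = EGM-2 growth medium on 0.1% gelatin-coated wells | dosing = one compound dose added by pin transfer | signal = immunofluorescence imaging | read-out basis = % PE-positive cells | control set = TNF-alpha, DMSO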
Statin myotox sup = suppressors of simvastatin-induced myotoxicity in C2C12 myotubes | AID 602340 | hit rate 0.78% among 330,000 | rescue of ATP level, % at 7.49 µM | ATP luminescence, 48 h; scaled: DMSO 0, geranylgeraniol control 100;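 active = mean ATP rescue above about 67%, or every replicate alone reaching that limit, limit read from the data, passing the limit was not always enough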;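 also: myotubes were challenged with 10 µM simvastatin during compound exposure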
An asterisk follows results filed as active; u = inconclusive; x = not tested or not shown; ! = not active in a repeat. Rows were chosen to be rich in hits. Some 2.2% of all compounds tested hit in one or more screens of this group.

SMILES	DENV2 CPE rescue	E-sel inducer	Statin myotox sup
O=C(CSc1nnc2ccccn12)NNC(=O)c1ccc(Cl)cc1	-3	8	25
Cc1ccc(S(=O)(=O)N(C)C[C@@H]2Oc3ccc(NC(=O)Nc4ccc(F)cc4)cc3CC(=O)N([C@H](C)CO)C[C@@H]2C)cc1	2	3	-169
COc1cccc(C(=O)Nc2ccc3c(c2)OC[C@@H](C)NC[C@@H](C)[C@@H](OC)CN(C)C3=O)c1	0	0	9
CCC(=O)N1[C@H](CN(C(C)C)S(C)(=O)=O)[C@H](c2ccccc2)[C@@H]1CO	13	0	-3
COCCOc1cc(-n2cccc2)c(Cl)cc1Cl	0	x	11
O=C(C[C@H]1CC[C@H]2[C@@H](COC[C@@H](O)CN2Cc2cccc(C(F)(F)F)c2)O1)NCc1ccc(F)cc1	111*	1	12
CCNC(=O)C[C@@H]1CC[C@@H](NS(=O)(=O)c2ccc(F)cc2)[C@H](CO)O1	14	0	-5
COc1ccc(C(CC(=O)N2CCCCC2)c2c(OC)cc(OC)c3c(-c4ccccc4)cc(=O)oc23)cc1 (centres undefined)	71*	0	9
CC(C)CNC(=O)C1Nc2ccccc2C2C=CCC12 (centres undefined)	63*	x	-3
Cc1n[nH]c(C)c1S(=O)(=O)N1CCN(c2ccccn2)CC1	x	x	78*
COc1ccc(C2C(C(=O)c3ccccc3)N3c4ccccc4C=CC3C2[N+](=O)[O-])cc1 (centres undefined)	3	120*	x
O=C(C[C@@H]1C[C@H]2c3cc(NC(=O)C4CCOCC4)ccc3O[C@H]2[C@H](CO)O1)NCc1ccccn1	-5	-1	-4
C[C@@H]1CCCCO[C@@H](CN(C)Cc2ccc(C(=O)O)cc2)[C@H](C)CN([C@@H](C)CO)C(=O)c2cc(NS(C)(=O)=O)ccc2O1	-6	0	x
COCC(=O)N1C[C@@H]2[C@H](c3ccccc31)[C@@H](CO)N2C(=O)Nc1ccccc1Cl	1	0	16
COC(=O)N1CCCCC1c1cc(C(=O)Nc2ccc3c(c2)OCO3)no1 (centres undefined)	4	0	15
O=C(C[C@H]1CC[C@@H]2[C@H](COC[C@@H](O)CN2Cc2nccs2)O1)NCc1ccc(-c2ccccc2)cc1	34*	0	6
Brc1ccc(CN2C3=NCCCN3c3ccccc32)cc1	-4	x	x
CNC[C@H]1Oc2ccc(NC(=O)C3CCCCC3)cc2CC(=O)N([C@H](C)CO)C[C@@H]1C	90*!	0	4
Cc1ccccc1-c1ccc(C2[C@@H]3CN(Cc4cocn4)C[C@H]2N3)cc1 (some centres undefined)	17	0	x
Cc1ccc(S(=O)(=O)N(C)C[C@H]2OCCCC[C@@H](C)Oc3ccc(NC(=O)Nc4cccc5ccccc45)cc3C(=O)N([C@@H](C)CO)C[C@@H]2C)cc1	-1	0	x
CC(=O)c1sc(N)c(C(=O)OC(C)C)c1C	x	x	3
CN(C)c1ccc2c(c1)[C@@H]1C[C@@H](CC(=O)NCCc3ccccc3)O[C@H](CO)[C@@H]1O2	-4	0	-1
O=C(Nc1nc(-c2ccco2)cs1)c1ccccc1	x	x	-11
Cc1noc(C)c1NC(=O)N(C)C[C@@H]1OCCCC[C@@H](C)Oc2ccc(NC(=O)C3CCCCC3)cc2C(=O)N([C@@H](C)CO)C[C@@H]1C	25*	0	x
COc1cccc(C(=O)N2C[C@H]3[C@@H](c4ccccc42)[C@@H](CO)N3Cc2ccccc2F)c1	u	0	26
SMILES	DENV2 CPE rescue	E-sel inducer	Statin myotox sup
COc1ccc(C#Cc2ccc([C@H]3[C@H](CO)N4CCCCN(C(=O)Nc5ccc(F)cc5)C[C@@H]34)cc2)cc1	-6	0	x
COc1ccc(N=Cc2c(O)[nH]c3ccccc23)cc1	x	x	16
COCC(=O)Nc1ccc2c(c1)C(=O)N(C)[C@@H]1CC[C@@H](CC(=O)NCC(F)(F)F)O[C@@H]1CO2	81*	0	-11
C[C@@H]1CN([C@@H](C)CO)C(=O)c2cc(C#C[C@@H](C)O)cnc2O[C@H]1CN(C)Cc1cccc(C(=O)O)c1	10	1	0
O=C(CN1CCOCC1)N1CCCCN2[C@@H](CO)[C@@H](c3ccc(-c4ccccc4)cc3)[C@@H]2C1	61*	1	7
C[C@H]1CN([C@@H](C)CO)C(=O)c2cccc(NS(C)(=O)=O)c2O[C@@H]1CN(C)Cc1ccc(C(=O)Nc2ccccc2N)cc1	75*	x	x
C[C@H]1CN([C@@H](C)CO)C(=O)c2cccc(N(C)C)c2O[C@H]1CN(C)S(=O)(=O)c1ccc(F)cc1	-5	x	0
C[C@@H]1CN([C@@H](C)CO)C(=O)Cc2cc(NC(=O)Nc3ccc(C(F)(F)F)cc3)ccc2O[C@H]1CN(C)C(=O)NC1CCCCC1	-2	0	1
CCCCOC(=O)C1=C(C)NC2(O)c3ccccc3C(=O)C12O (centres undefined)	x	x	-4
Cc1cc(-c2cc(NC(=O)Cc3c(C)[nH]c4ccccc34)ccc2N(C)c2cccnc2)ccc1F	5	1	x
Cc1noc(C)c1S(=O)(=O)Nc1ccc2c(c1)C(=O)N([C@@H](C)CO)C[C@H](C)[C@@H](CN(C)Cc1ccc(C(=O)Nc3ccccc3N)cc1)O2	14	0	x
Cc1ccccc1S(=O)(=O)N1CCCCN2[C@H](CO)[C@@H](c3ccc(-c4ccccc4)cc3)[C@H]2C1	-2	x	x
O=C(c1ccncc1)N1CC2(C1)[C@H](c1ccccc1)[C@H](CO)N2CC1CCCC1	-3	0	x
Cc1ccccc1S(=O)(=O)N1CC(=O)N2[C@H](CO)[C@@H](c3ccc(C#CCN(C)C)cc3)[C@H]2C1	43*	0	x
Cc1ccc(NC(=O)N2CCN(C(=O)c3ccco3)CC2)cc1Cl	38*	0	3
O=C(C[C@H]1C=C[C@@H](NC(=O)NC2CCCCC2)[C@H](CO)O1)NCc1ccc(Cl)cc1	4	0	-6
C/C=C/c1cnc2c(c1)C(=O)N([C@H](C)CO)C[C@@H](C)[C@H](CN(C)Cc1cncnc1)O2	-2	0	-9
O=C1[C@H](Cc2ccccc2)NCC=CC[C@H](c2ccc(Cl)cc2)N1Cc1ccc(Cl)cc1	2	0	0
Cc1noc(C)c1NC(=O)Nc1ccc2c(c1)C(=O)N([C@@H](C)CO)C[C@@H](C)[C@@H](CN(C)C(=O)Nc1ccccc1)OCCCC[C@@H](C)O2	22*	0	55
COc1cccc(NC(=O)Nc2ccc3c(c2)OC[C@H](C)NC[C@@H](C)[C@H](OC)CN(C)C3=O)c1	22*	0	-8
C=C(C)C1CC=C(C)/C(=N/NC(=O)c2ccc(NC(=O)CCC)cc2)C1 (centres undefined)	x	x	4
O=C(CCN1CCCCC1)N[C@H]1CC[C@H](CCNC(=O)c2cc(Cl)cc(Cl)c2)O[C@H]1CO	8	0	-5

Assay outcomes: PubChem, Broad Institute
